Bioassay records from PubChem.
ABCB6 inh MLPCN: inhibitors of human ABC transporter ABCB6; Q9NP58; fluorescence ratio to DMSO, % at 10 µM; actives 0.19% (n = 360,000); K562-ABCB6 porphyrin accumulation, flow cytometry, 1 h; hits give low values; AID 602162;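 active = fluorescence ratio to DMSO below 75%, the collection mean minus 3 SD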;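 also: signal is porphyrin accumulated inside mitochondria; lower ratio means ABCB6 inhibition with less porphyrin fluorescence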
Target sequence (Q9NP58 whole entry, looked up): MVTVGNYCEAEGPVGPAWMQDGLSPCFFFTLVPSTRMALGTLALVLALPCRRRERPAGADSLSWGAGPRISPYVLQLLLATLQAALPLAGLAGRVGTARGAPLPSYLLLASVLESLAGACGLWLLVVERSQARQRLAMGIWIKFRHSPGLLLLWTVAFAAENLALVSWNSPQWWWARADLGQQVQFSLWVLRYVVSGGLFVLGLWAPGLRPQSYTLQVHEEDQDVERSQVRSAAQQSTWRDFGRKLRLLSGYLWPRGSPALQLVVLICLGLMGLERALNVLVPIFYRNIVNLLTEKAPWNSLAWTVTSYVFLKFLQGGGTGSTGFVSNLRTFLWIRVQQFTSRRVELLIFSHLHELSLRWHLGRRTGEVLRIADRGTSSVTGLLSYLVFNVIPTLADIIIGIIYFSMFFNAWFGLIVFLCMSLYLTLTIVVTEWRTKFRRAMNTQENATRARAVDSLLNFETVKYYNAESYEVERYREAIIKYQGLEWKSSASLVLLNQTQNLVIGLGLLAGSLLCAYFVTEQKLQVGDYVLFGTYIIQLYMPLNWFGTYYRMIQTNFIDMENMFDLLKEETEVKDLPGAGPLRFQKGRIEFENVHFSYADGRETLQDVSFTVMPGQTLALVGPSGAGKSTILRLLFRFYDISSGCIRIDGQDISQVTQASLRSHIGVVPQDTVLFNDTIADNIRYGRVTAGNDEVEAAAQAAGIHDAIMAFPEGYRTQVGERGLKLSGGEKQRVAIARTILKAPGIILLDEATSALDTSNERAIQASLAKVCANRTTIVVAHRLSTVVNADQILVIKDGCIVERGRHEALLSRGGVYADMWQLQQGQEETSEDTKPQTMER
FAS TE block: blocks the thioesterase domain of human fatty acid synthase; P49327; actives 0.67% (n = 360,000); recombinant FAS-TE, OMFH fluorogenic substrate, fluorescence endpoint; inhibition, % at 15 µM;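 active = compounds whose normalised, plate-corrected inhibition of enzyme fluorescence in the single-dose primary screen is 50% or more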
SENP1 FRET inh: inhibitors of human SENP1 SUMO protease catalytic domain | AID 624204 | recombinant SENP1 catalytic domain, CyPet-SUMO1-YPet FRET cleavage | Q9P0U3 | inhibition, % at 10 µM | actives 0.21% (n = 360,000);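 active = inhibition at least 30% at 10 µM, raw YFP signal under a set limit, fluorescence ratio 0.5 to 1.5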
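Material – human SENP1 catalytic domain · Input – SENP1 enzyme, 20 pM final · Compound dosing – single concentration of 10 µM compound, 0.5% DMSO final · Timing – enzyme reaction for 50 min at room temperature, dark · Measured by – FRET fluorescence in CFP and YFP emission channels · Control set – no-enzyme wells low, DMSO-plus-enzyme wells high control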
iPSC survival up: hiPSC single-cell survival enhancement. ATPlite luminescence; 100% = ROCK inhibitor wells, 0% = DMSO. survival enhancement, % at 20 µM. actives 0.044% (n = 360,000). AID 602274; in the data active = survival enhancement above about 18%;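 also: cells exposed to compounds for 16 hours before the ATP read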
ABCB6 blocker 1: blocks the human ABCB6 transporter; ratio response (% of DMSO), % at 10 µM; 700 tested, under 10 active; shares compounds with ABCB6 inh MLPCN; K562-ABCB6 porphyrin accumulation, flow cytometry, 1 h; hits give low values; AID 602430;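 active = repeat-averaged ratio response below 75% of DMSO, the collection mean minus 3 SD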;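 also: median porphyrin fluorescence at 575 nm with 488 nm excitation from mitochondria; lower ratio means less porphyrin signal so ABCB6 inhibition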
K562 vector FC: counter-screen for ABCB6 inhibitors: effect in vector-only K562 cells. shares compounds with ABCB6 inh MLPCN. 25 tested, under 10 active. K562 empty-vector cells, flow cytometry fluorescence, 1 h. percent response (fluorescence), % at 100 µM;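 active = compounds whose half-maximal effective concentration is below 100 µM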
Numbers stand for hits; n = inactive; x = no result given. Rows were chosen to be rich in hits. Some 1.1% of all compounds tested hit in one or more screens of this group.

SMILES	ABCB6 inh MLPCN	FAS TE block	SENP1 FRET inh	iPSC survival up	ABCB6 blocker 1	others
CCCC(=O)O[C@@H]1C[C@@H](C)N(C(=O)c2ccccc2)c2ccc(C)cc21	72.0	n	n	n	n
CCc1nnc(NC(=O)c2nc(S(=O)(=O)Cc3ccc(C)cc3)ncc2Cl)s1	n	n	n	n	x	K562 vector FC=n
Cc1ccccc1OCC(=O)OCC(=O)c1ccc(OCc2ccccc2)cc1	n	n	n	n	x
CCc1cccc(C)c1NC(=O)CC1Oc2ccc(C)cc2NC1=O (stereo not drawn)	n	n	n	n	x
O=C(C1=NN(c2ccccc2)C2C(=O)N(c3ccc(Cl)cc3)C(=O)C12)c1ccccc1 (stereo not drawn)	n	n	n	n	x
COc1ccccc1C1C(C#N)=C(N)N(N(C)C)C2=C1C(=O)CC(C)(C)C2 (stereo not drawn)	51.0	n	n	n	n
CC(=O)Nc1ccc(NC(=O)c2nc(S(=O)(=O)Cc3ccccc3)ncc2Cl)cc1	70.0	n	n	n	x	K562 vector FC=n
CCCCN(C(=O)c1cc(-c2ccncc2)nc2ccccc12)c1c(N)n(CC(C)C)c(=O)[nH]c1=O	51.0	n	n	n	n
COc1cccc(CNS(=O)(=O)c2cn(C)cn2)c1	8.0	n	n	n	n
C/C=C(\C)CN1CCN(c2cccc(C)c2C)CC1	24.0	n	n	n	n
Cc1ccc(S(C)(=O)=N/C=C2\C(=O)c3sccc3N(C)S2(=O)=O)cc1 (stereo not drawn)	n	n	n	n	x
O=C(COC(=O)c1ncc(Cl)c(Cl)c1Cl)c1ccc(Cl)s1	72.0	n	n	n	n
Cc1cccc(CS(=O)(=O)c2ncc(CO)n2C)c1	n	n	n	n	x
CCOC(=O)[C@@H]1[C@H]2COc3cc(OC)ccc3[C@H]2N2C(=O)N(c3cccc(F)c3)C(=O)[C@@]12C	73	n	n	n	n
O=C(Oc1ccc(Br)cc1C(=S)N1CCOCC1)c1ccc([N+](=O)[O-])cc1[N+](=O)[O-]	n	n	n	n	x
CNc1ccc(S(=O)(=O)NC)cc1[N+](=O)[O-]	n	n	n	n	x
O=C(c1ccc(COc2ccc(Cl)cc2)o1)N1N=C(C(F)F)CC1(O)C(F)F (stereo not drawn)	n	n	n	n	n
Cc1cc(C)nc(NS(=O)(=O)c2cccs2)c1	69.0	n	n	n	n
O=C(CNC(=O)c1ccccc1)OCc1ccc([N+](=O)[O-])cc1	n	n	n	n	x
Cc1nc2c(C(=O)N3CCOCC3)cnn2c(C)c1Cc1cccc(Cl)c1	x	x	x	x	n
Clc1ccc(CNc2nc(N3CCOCC3)nc(N3CCOCC3)n2)cc1	11	n	n	n	n
COC(=O)C1=CNC=C(C(=O)OC)C1c1cccc2ccccc12	71.0	n	n	n	n
CSCCC(NC(=O)c1ccc([N+](=O)[O-])cc1Cl)C(=O)OC1CCCCC1=O (stereo not drawn)	n	n	n	n	x
COc1ccc(NC(=O)CN2CCN(C(C)=O)CC2)cc1S(=O)(=O)N1CCOCC1	n	n	n	n	x
COc1ccc(NC(=S)Nc2cccc([N+](=O)[O-])c2)cc1	n	n	n	n	x
SMILES	ABCB6 inh MLPCN	FAS TE block	SENP1 FRET inh	iPSC survival up	ABCB6 blocker 1	others
COc1ccccc1-n1cnnc1SCC(=O)Nc1cccc(S(N)(=O)=O)c1	n	n	n	n	x
COc1cccc(-c2nc(NC(C)C)c3ccccc3n2)c1O	49	n	n	n	n
COc1ccc(CC(=O)Nc2c3c(nn2-c2ccccc2C)CS(=O)C3)cc1 (stereo not drawn)	59	n	n	n	n
NC(=O)C1CCN(CC(=O)Nc2ccccc2N2CCOCC2)CC1	n	n	n	n	x
COC(=O)c1cc(S(=O)(=O)N2CCN(c3ccc(F)cc3)CC2)c[nH]1	46	n	n	n	n
CCc1nnc(NC(=O)c2nc(S(=O)(=O)Cc3cccc(C)c3)ncc2Cl)s1	n	n	n	n	x	K562 vector FC=n
COc1ccc(N2C(=O)CSC2c2cccc(F)c2)cc1 (stereo not drawn)	74	n	n	n	n
COC(=O)c1ccc(C2NC(C(=O)O)CS2)cc1 (stereo not drawn)	n	n	n	n	x
COc1ccc(CC(=O)NCc2ccccc2)cc1	n	n	n	n	x
COc1ccc(COc2ccc3c(C)cc(=O)oc3c2)cc1	n	n	n	n	x
COc1ccc(NC(=O)c2cc(CN3C(=O)c4ccccc4C3=O)ccc2OC)cn1	70.0	n	n	n	n
COc1ccccc1CNC(=O)CCCNC(=O)Cn1cnc2sc(C)c(C)c2c1=O	n	n	n	n	x
CC1(C(=O)NS(=O)(=O)c2cccc(C#N)c2)CCN1C(=O)CCc1ccccc1 (stereo not drawn)	n	n	n	n	n
O=S(=O)(/N=C(/c1ccccc1)N1CCOCC1)c1ccc(F)cc1F	n	n	n	n	x
Cc1ccc2oc(=O)c3cnn(CC(=O)NCCc4ccsc4)c3c2c1	54.0	n	n	n	n
O=C(/C=C/c1cccs1)Nc1ccc(N2CCOCC2)c(S(=O)(=O)Nc2ccccc2Cl)c1	n	n	n	n	x
Cc1ccc(OCCNC(=O)c2cc(C(=O)NCCOc3ccc(C)cc3)cc([N+](=O)[O-])c2)cc1	n	n	n	n	x
Cc1ccc(CN(C)C(=O)c2ccccc2Oc2ccccc2)o1	67.0	n	n	n	n
COc1ccc(-n2c(COc3ccccc3)nnc2SCc2ccc(C#N)cc2)cc1	51	n	n	n	n
CCN(c1cccc(C(F)(F)F)c1)S(=O)(=O)c1ccc2c(c1)CCN2C(=O)C1CC1	72.0	n	n	n	n
O=C(COC(=O)c1cc(Cl)ccc1[N+](=O)[O-])NCc1ccc(Cl)cc1Cl	n	n	n	n	x
O=C1NC[C@H](CCCCN2CCN(CCc3ccccc3)C(=O)C2=O)N(CCC2CCCCC2)C1=O	n	n	n	n	x
CCc1nnc(NC(=O)c2nc(S(=O)(=O)Cc3ccccc3)ncc2Cl)s1	n	n	n	n	x	K562 vector FC=n
Cc1ccc(CC(=O)Nc2nnc(-c3ccc(F)cc3)o2)c(C)c1	74.0	n	n	n	n
Cc1cccc(CS(=O)(=O)c2ncc(Cl)c(C(=O)Nc3nnc(C(C)C)s3)n2)c1	n	n	n	n	x	K562 vector FC=n
SMILES	ABCB6 inh MLPCN	FAS TE block	SENP1 FRET inh	iPSC survival up	ABCB6 blocker 1	others
Clc1nnc(Cl)c2c1ncn2Cc1ccccc1	73.0	n	n	n	n
Cc1cnc(C(=O)OCc2ccc(Br)cc2)cn1	73.0	n	n	n	n
CC(C)c1nnc(NC(=O)c2nc(S(=O)(=O)Cc3ccc(F)cc3)ncc2Cl)s1	n	n	n	n	x	K562 vector FC=n
COC(=O)C1CCN(S(=O)(=O)c2c[nH]c(=O)[nH]c2=O)CC1	n	n	n	n	n
Cc1nnc(NC(=O)c2nc(S(=O)(=O)Cc3ccccc3C)ncc2Cl)s1	n	n	n	n	x	K562 vector FC=n
COc1ccc(/C=C(/NC(=O)c2ccco2)C(=O)Nc2ccc(C(=O)O)cc2)cc1	n	n	n	n	x
CNc1ccc(OC)cc1-n1cnc(-c2ccc([N+](=O)[O-])cc2)c1	n	n	n	n	x
Cc1ccc2oc(C(=O)N3CCC(O)(c4ccccc4)CC3)c(C)c2c1	n	n	n	n	x
